Assay results as given in ChEMBL document CHEMBL2331347, “Biselectivity of isoDGR peptides for fibronectin binding integrin subtypes α5β1 and αvβ6: conformational control through flanking amino acids” (J Med Chem, 2013).

Assays:
Integrin alpha-V/beta-6 = Integrin alpha-V/beta-6 (Homo sapiens, UniProt P06756+P18564); experiment: Inhibition of latency-associated peptide binding to Integrin alphaVbeta6 receptor (unknown origin) by competitive ELISA; type: protein-complex assay
Procedure, shortened: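 LAP coated at 0.4 μg/mL; soluble αvβ6 at 0.25 μg/mL final, mixed with serially diluted inhibitor. Bound integrin detected with anti-human αv antibody (1:500), then peroxidase secondary antibody (2.0 μg/mL), A450. Blocking, washing and curve analysis as for the α5β1 ELISA; IC50 from the inflection point.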

Integrin alpha-5/beta-1 = Integrin alpha-5/beta-1 (Homo sapiens, UniProt P05556+P08648); experiment: Inhibition of fibronectin binding to human Integrin alpha5beta1 receptor by competitive ELISA; type: protein-complex assay
Procedure, shortened: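 Plates coated overnight at 4 °C with 0.5 μg/mL fibronectin at pH 9.6, then blocked with 1% BSA in Tris buffer containing Ca, Mg and Mn. Soluble human α5β1 (1.0 μg/mL final) and inhibitor (0.00013−10 μM final) incubated 1 h at RT. Bound integrin detected with anti-CD49e and peroxidase secondary antibody, A450. Duplicates; IC50 taken as the inflection point of the inhibition curve.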

Integrin alpha-V/beta-5 = Integrin alpha-V/beta-5 (Homo sapiens, UniProt P06756+P18084); experiment: Inhibition of vitronectin binding to Integrin alphaVbeta5 receptor (unknown origin) by competitive ELISA; type: protein-complex assay
[1] = biological target: Integrin alpha-IIb/beta-3 (Homo sapiens, UniProt P05106+P08514); experiment: Inhibition of fibrinogen binding to Integrin alpha2bbeta3 receptor (unknown origin) by competitive ELISA; type: protein-complex assay
Integrin alpha-V/beta-3 = Integrin alpha-V/beta-3 (Homo sapiens, UniProt P05106+P06756); experiment: Inhibition of vitronectin binding to Integrin alphaVbeta3 receptor (unknown origin) by competitive ELISA; type: protein-complex assay
[2] = Induction of focal adhesions formation in rat REF52 cells plated on 68 nm nanopatterned surfaces assessed as focal adhesion area after 4 hrs post cells plating by immunofluorescence microscopy; type: functional
Procedure, shortened: (§1)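 REF52 rat embryonic fibroblasts (grown in DMEM with 10% FBS, 37 °C, 5% CO2) trypsinized and plated at 150 cells/mm2 in DMEM with 1% FBS on passivated gold nanopatterns (68 ± 9 nm spacing) functionalized with 25 μM peptide for 1 h. Fixed after 4 or 24 h, immunostained for paxillin, with phalloidin for actin and DAPI for nuclei, imaged at 63×.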

[3] = Induction of focal adhesions formation in rat REF52 cells plated on 68 nm nanopatterned surfaces assessed as focal adhesion area length after 24 hrs post cells plating by immunofluorescence microscopy; type: functional; procedure, shortened: as §1
[4] = Induction of focal adhesions formation in rat REF52 cells plated on 68 nm nanopatterned surfaces assessed as focal adhesion area after 24 hrs post cells plating by immunofluorescence microscopy; type: functional; procedure, shortened: as §1
[5] = Induction of focal adhesions formation in rat REF52 cells plated on 68 nm nanopatterned surfaces assessed as axial ratio after 4 hrs post cells plating by immunofluorescence microscopy; type: functional; procedure, shortened: as §1
[6] = Induction of focal adhesions formation in rat REF52 cells plated on 68 nm nanopatterned surfaces assessed as axial ratio after 24 hrs post cells plating by immunofluorescence microscopy; type: functional; procedure, shortened: as §1
[7] = Induction of focal adhesions formation in rat REF52 cells plated on 68 nm nanopatterned surfaces assessed as focal adhesion area width after 24 hrs post cells plating by immunofluorescence microscopy; type: functional; procedure, shortened: as §1
[8] = Induction of focal adhesions formation in rat REF52 cells plated on 68 nm nanopatterned surfaces assessed as focal adhesion area length after 4 hrs post cells plating by immunofluorescence microscopy; type: functional; procedure, shortened: as §1
[9] = Induction of focal adhesions formation in rat REF52 cells plated on 68 nm nanopatterned surfaces assessed as focal adhesion total area/cell area ratio after 4 hrs post cells plating by immunofluorescence microscopy; type: functional; procedure, shortened: as §1
[10] = Induction of focal adhesions formation in rat REF52 cells plated on 68 nm nanopatterned surfaces assessed as focal adhesion area width after 4 hrs post cells plating by immunofluorescence microscopy; type: functional; procedure, shortened: as §1
[11] = Induction of focal adhesions formation in rat REF52 cells plated on 68 nm nanopatterned surfaces assessed as focal adhesion total area/cell area ratio after 24 hrs post cells plating by immunofluorescence microscopy; type: functional; procedure, shortened: as §1

| IC50 (Integrin alpha-V/beta-6) [nM] | IC50 (Integrin alpha-5/beta-1) [nM] | IC50 (Integrin alpha-V/beta-5) [nM] | IC50 [1] [nM] | IC50 (Integrin alpha-V/beta-3) [nM] | SMILES | other results |
| --- | --- | --- | --- | --- | --- | --- |
| 68 | 133 | 310 | > 10000 | – | N=C(N)NCCC[C@@H]1NC(=O)[C@H](CCCCN)NC(=O)[C@@H](Cc2ccccc2)NC(=O)[C@H](CC(=O)O)NC(=O)CNC1=O | – |
| 4 | 2810 | > 10000 | > 10000 | > 10000 | Cc1ccnc(NCCCC(=O)NCC(=O)NC(CC(=O)O)c2ccc(-c3cccc4ccccc34)cc2)c1 (stereo unspecified) | – |
| – | 197 | – | – | 13.6 | N=C(N)NCCC[C@@H]1NC(=O)[C@H](CCCCNC(=O)CCSCCOCCOCCOCCOCCOCCOCCO)NC(=O)[C@@H](Cc2ccccc2)NC(=O)[C@H](CC(=O)O)NC(=O)CNC1=O | Activity [2]: 3.4 um2; Activity [3]: 4.17 um; Activity [4]: 4.12 um2; Ratio [5]: 3.24; Ratio [6]: 3.42; Activity [7]: 1.31 um; Activity [8]: 3.78 um; Ratio [9]: 0.093; Activity [10]: 1.25 um; Ratio [11]: 0.076 |
| – | 27 | – | – | > 10000 | N=C(N)NCCC[C@@H]1NC(=O)CNC(=O)C[C@@H](C(=O)O)NC(=O)[C@@H](c2ccccc2)NC(=O)[C@@H](CCCCNC(=O)CCSCCOCCOCCOCCOCCOCCOCCO)NC1=O | Activity [2]: 1.24 um2; Activity [3]: 3.94 um; Activity [4]: 2.61 um2; Ratio [5]: 6.01; Ratio [6]: 4.68; Activity [7]: 0.9 um; Activity [8]: 2.92 um; Ratio [9]: 0.07; Activity [10]: 0.51 um; Ratio [11]: 0.079 |
| 92 | 5.5 | > 10000 | > 10000 | > 10000 | NC(N)=NCCC[C@@H]1NC(=O)CNC(=O)C[C@@H](C(=O)O)NC(=O)[C@@H](c2ccccc2)NC(=O)[C@@H](Cc2c[nH]c3ccccc23)NC1=O | – |
| – | 72 | – | – | > 10000 | NC(N)=NCCC[C@@H]1NC(=O)CNC(=O)C[C@@H](C(=O)O)NC(=O)[C@@H](c2ccccc2)NC(=O)[C@H](Cc2c[nH]c3ccccc23)NC1=O | – |
| – | 8.7 | – | – | > 10000 | NC(N)=NCCC[C@@H]1NC(=O)CNC(=O)C[C@@H](C(=O)O)NC(=O)[C@@H](c2ccccc2)NC(=O)[C@@H](Cc2ccc(O)cc2)NC1=O | – |
| – | 39 | – | – | > 10000 | NC(N)=NCCC[C@@H]1NC(=O)CNC(=O)C[C@@H](C(=O)O)NC(=O)[C@@H](c2ccccc2)NC(=O)[C@H](Cc2ccc(O)cc2)NC1=O | – |
| – | 92 | – | – | 3870 | NC(N)=NCCC[C@@H]1NC(=O)CNC(=O)C[C@@H](C(=O)O)NC(=O)[C@@H](c2ccccc2)NC(=O)[C@H](CCC(=O)O)NC1=O | – |
| – | 11 | – | – | > 10000 | NC(N)=NCCC[C@@H]1NC(=O)CNC(=O)C[C@@H](C(=O)O)NC(=O)[C@@H](c2ccccc2)NC(=O)[C@@H](CCC(=O)O)NC1=O | – |
| 19 | 8.7 | > 10000 | > 10000 | > 10000 | N=C(N)NCCC[C@@H]1NC(=O)CNC(=O)C[C@@H](C(=O)O)NC(=O)[C@@H](c2ccccc2)NC(=O)[C@@H](CCCCN)NC1=O | – |
| 140 | 94 | > 10000 | > 10000 | 516 | NCCCC[C@@H]1NC(=O)[C@H](CCCN=C(N)N)NC(=O)CNC(=O)C[C@@H](C(=O)O)NC(=O)[C@@H](c2ccccc2)NC1=O | – |
| – | 7 | – | – | > 10000 | N=C(N)NCCC[C@@H]1NC(=O)CNC(=O)C[C@@H](C(=O)O)NC(=O)[C@@H](c2ccccc2)NC(=O)[C@H]2CCCN2C1=O | – |
| – | 111 | – | – | 675 | NC(N)=NCCC[C@@H]1NC(=O)CNC(=O)C[C@@H](C(=O)O)NC(=O)[C@@H](c2ccccc2)NC(=O)[C@@H]2CCCN2C1=O | – |
| – | 7.3 | – | – | > 10000 | CC(C)[C@H]1NC(=O)[C@H](CCCN=C(N)N)NC(=O)CNC(=O)C[C@@H](C(=O)O)NC(=O)[C@@H](c2ccccc2)NC1=O | – |
| – | 115 | – | – | 576 | CC(C)[C@@H]1NC(=O)[C@H](CCCN=C(N)N)NC(=O)CNC(=O)C[C@@H](C(=O)O)NC(=O)[C@@H](c2ccccc2)NC1=O | – |
| 106 | 19 | > 10000 | > 10000 | > 1000 | N=C(N)NCCC[C@@H]1NC(=O)CNC(=O)C[C@@H](C(=O)O)NC(=O)[C@@H](c2ccccc2)NC(=O)CNC1=O | – |
